Bioassay records as filed in PubChem.
KCNQ1 block: blocks the human KCNQ1 potassium channel; P51787; CHO-K1 KCNQ1, FluxOR thallium flux fluorescence; active compounds read high; B-score at 10 µM; hit rate 1.3% among 310,000;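 active = compounds whose thallium flux B-score, printed positive for inhibition, exceeds three library SD while starting fluorescence stays within three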;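 note: channel opened by potassium depolarization with thallium stimulus after 20 min compound exposure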
KCNK9 inh: inhibitors of human KCNK9 two-pore domain potassium channel. Q9NPC2. HEK293 KCNK9, FluxOR thallium flux fluorescence; active compounds read low. B-score at 10 µM. hit rate 1.2% among 310,000. AID 488922;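 active = ratio B-score over 3 SD below the library mean, with starting fluorescence within 5 SD of its mean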;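 note: negative B-score means less thallium flux so channel inhibition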
Target sequence (Q9NPC2 whole entry, looked up, the tested form may be a part): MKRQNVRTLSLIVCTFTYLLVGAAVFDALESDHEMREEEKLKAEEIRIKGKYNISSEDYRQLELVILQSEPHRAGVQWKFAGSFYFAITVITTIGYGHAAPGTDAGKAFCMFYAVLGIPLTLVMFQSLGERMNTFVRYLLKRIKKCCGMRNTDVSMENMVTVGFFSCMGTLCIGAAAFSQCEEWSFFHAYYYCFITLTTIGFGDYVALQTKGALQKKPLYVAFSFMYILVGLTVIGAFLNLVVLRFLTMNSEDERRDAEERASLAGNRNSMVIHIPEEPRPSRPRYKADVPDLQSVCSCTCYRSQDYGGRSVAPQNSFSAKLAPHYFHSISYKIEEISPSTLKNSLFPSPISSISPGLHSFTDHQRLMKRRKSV
KCNQ1 act: human KCNQ1 channel potentiation or activation; P51787; hit rate 0.35% among 310,000; AID 2648; CHO-K1 KCNQ1, thallium flux FluxOR fluorescence; active compounds read high; B-score at 10 µM;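 active = fluorescence ratio B-score, a plate-corrected score, at least three library SD, with initial intensity B-score within 5 SD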
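System: CHO-K1 cells stably expressing KCNQ1 / Medium: assay buffer for compound exposure, DMSO matched across wells / Reagent: thallium- and potassium-containing depolarizing buffer / Compound: one concentration, matched DMSO / Incubation: 20 min compound pretreatment at room temperature / Measured by: kinetic FluxOR fluorescence, 10 s baseline plus 110 s post-stimulus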
KCNK3 inh: human KCNK3 channel inhibition, primary screen. hit rate 0.84% among 340,000. CHO-KCNK3 thallium flux, FluxOR fluorescence; active compounds read low. B-score at 10 µM. AID 602410. O14649;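 active = B-score under library mean minus 4 SD, starting fluorescence ratio at most library mean plus 5 SD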;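 note: more negative B-score means stronger inhibition of thallium flux through KCNK3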
hERG rescue: compounds protecting human hERG from proarrhythmic drug block; Q12809; AID 1511; activation (rescue from dofetilide block), less the hit threshold, % at 10 µM; hit rate 0.51% among 310,000; CHO-hERG, FluxOR thallium flux, dofetilide IC70 present;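 active = activation above the mean of controls blocked by dofetilide plus 5 SD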;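 note: thallium influx through hERG after potassium depolarization seen as dye fluorescence rise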
Kir21 inh: blocks the mouse Kir2.1 inward-rectifier potassium channel. HEK293-Kir2.1, FluxOR thallium flux fluorescence; active compounds read low. hit rate 0.85% among 310,000. B-score at 10 µM;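 active = fluorescence ratio B-score at or below minus 3 SD of library scores, with starting-brightness B-score within 2 SD, cut at about -4.2 in these data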;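 note: channel flux triggered by added potassium and thallium sulfate stimulus; B-score of peak minus minimum fluorescence over baseline after thallium stimulus; more negative B-score means stronger Kir2.1 block with less thallium influx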
KCNK9 inh conf: confirmation of human KCNK9 potassium channel inhibitors | shares compounds with KCNK9 inh | HEK293 KCNK9 cells, FluxOR thallium flux fluorescence | inhibition, % at 10 µM | hit rate 43% among 4,900;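 active = thallium signal inhibited by more than 5 SD of the compound-free buffer control wells, on both duplicate plates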;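 note: 0% = assay buffer control wells without compound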
Kir21 sel: tests whether KCNK9 modulators also affect mouse Kir2.1; shares compounds with KCNK9 inh; inhibition, % at 10 µM; AID 492993; Kir2.1 cells, FluxOR thallium flux fluorescence; hit rate 4% among 4,900;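 active = thallium signal drop more than 5 SD beyond the mean of the no-compound control wells, seen in both duplicate plates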;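 note: signal is fluorescence rise after thallium addition divided by baseline fluorescence; plate controls were assay buffer only for no effect and full block by chlorpromazine control for full effect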
HEK293 Tl ctr: second counter-screen for KCNK9 modulators: effect in non-induced cells; shares compounds with KCNK9 inh; non-induced KCNK9-HEK293, FluxOR thallium flux; inhibition, % at 10 µM; hit rate 40% among 4,900; AID 492997;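 active = thallium signal drop beyond 5 SD of the untreated control mean, on both duplicate plates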;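 note: plate controls were buffer only IC0 wells for no effect and SID17386958 at its maximal inhibitory level for full effect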
KCNK3 confirm: human KCNK3 channel inhibition, confirmation assay; hit rate 99% among 2,400; AID 651638; CHO-KCNK3 thallium flux, FluxOR fluorescence; 0% buffer, 100% carvedilol maximal block; ratio percent of control, % at 10 µM; shares compounds with KCNK3 inh;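 active = ratio percent of control, averaged over triplicates, above buffer control mean plus 5 SD, cut at about 64% in these data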;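 note: ratio is the fluorescence rise from min to max over baseline after thallium stimulus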
KCNK3 noninduced: activity in cells without induced KCNK3 expression | thallium flux ratio (lower = more inhibition) at 10 µM | non-induced KCNK3 parental cells, FluxOR thallium flux; active compounds read low | hit rate 40% among 2,400 | shares compounds with KCNK3 inh;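 active = thallium flux ratio, averaged over three wells, more than 5 SD below the buffer control mean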;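 note: host cells are CHO cells without KCNK3 induction; ratio is peak minus trough fluorescence over baseline then normalized to buffer controls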
The depositor's hits bear a star; i = inactive; . = no result given. This is a sample that favours compounds with a hit; in the whole collection about 3.8% have one here.

SMILES	KCNQ1 block	KCNK9 inh	KCNQ1 act	KCNK3 inh	hERG rescue	Kir21 inh	KCNK9 inh conf	Kir21 sel	HEK293 Tl ctr	KCNK3 confirm	KCNK3 noninduced
O=C(CCCSc1nnc(SCCCC(=O)c2ccc(F)cc2)s1)c1ccc(F)cc1	i	i	i	-11*	-18	-0.2	i	i	i	100*	i
CCOc1ccc(C(C)(C)C)cc1S(=O)(=O)n1nc(C)cc1C	6*	-9.6*	i	-8.8*	-3	0.57	54%*	i	38%*	113*	i
COc1ccccc1CNC(=O)c1csc(Cc2ccc(Cl)cc2)n1	i	i	i	-13*	-10	4.6	i	i	26%*	122*	0.14*
CO/N=C/c1cccn1-c1nccc(OC)c1C#N	i	i	i	i	-7	-0.31	.	.	.	.	.
O=C(CC(c1ccc(F)cc1)c1ccco1)Nc1nccs1 (stereo not drawn)	i	-8.1*	i	-11*	-7	0.22	32%*	i	34%*	110*	0.16*
Cc1ccc(S(=O)(=O)N2CCCCC2)cc1NC(=O)COC(=O)Cc1ccc(Cl)cc1	i	i	i	i	-11	-0.54	i	i	i	.	.
Cc1ccc(NC(=O)c2sc3ccccc3c2Cl)nc1	i	-15*	i	i	-6	0.05	56%*	i	30%*	87*	i
Cc1ccc(C(c2nnnn2C2CCCCC2)N(C)C2CCCCC2)cc1 (stereo not drawn)	i	-9.4*	i	i	-5	-0.01	i	i	43%*	117*	0.13*
CCCN1CCCc2cc(CN(CCCN3CCOCC3)C(=O)Nc3ccc(OCC)cc3)ccc21	i	i	i	i	-1	0.02	i	i	i	.	.
Cc1ccc(S(=O)(=O)N(CC(=O)NCCSc2ccccn2)c2ccccc2F)cc1	i	i	i	i	-9	-1.2	.	.	.	.	.
CCOc1ccccc1NC(=O)CN(C)S(=O)(=O)c1ccc(OC)c(C)c1	i	-15*	i	i	-1	-1.3	50%*	i	i	95*	i
O=S(=O)(c1ccc(S(=O)(=O)N(Cc2ccccc2)Cc2ccco2)cc1)N1CCCC1	i	i	i	i	-6	-0.07	.	.	.	.	.
N#C/C(=N\Nc1cccc(C(F)(F)F)c1)C(=O)c1csc(-c2cccnc2)n1	7*	i	i	-9.4*	-32	-0.08	.	.	.	101*	0.13*
COc1cc(C)c(Cl)cc1S(=O)(=O)NCc1ccco1	i	i	i	i	-5	-1.5	.	.	.	.	.
Cc1ccccc1NC(=O)c1cccc2c1C(=O)N(C1CCCCC1)C2	i	i	i	i	-9	-1	.	.	.	.	.
CCc1ccc(S(=O)(=O)NCCc2csc(-c3cccnc3)n2)s1	i	i	i	i	-9	-2.4	.	.	.	.	.
COc1ccc(C(=O)C2CCCN(Cc3cccc4c3OCO4)C2)cc1OC (stereo not drawn)	i	i	i	i	-2	-0.02	i	i	i	.	.
CC(C)C(Sc1nc(-c2ccccc2)cc(-c2ccccc2)c1C#N)C(=O)O (stereo not drawn)	i	i	i	i	-11	0.1	i	i	i	.	.
Cn1nc(C(=O)NNC(=O)c2cccc(Cl)c2)ccc1=O	.	.	.	i	.	.	.	.	.	.	.
